Measured values reported in ChEMBL document CHEMBL1138667, “Phenylguanidines as selective nonpeptide melanocortin-5 receptor antagonists” (J Med Chem, 2004).

What was measured:
[1] = molecular target: T1, Melanocortin receptor 5 (Homo sapiens, UniProt P33032); assay: Inhibition of [125I]NDP-MSH binding to human Melanocortin 5 receptor expressed in HEK293 cells; assay type: cell-based
Procedure, shortened: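 Competitive binding on membranes from HEK293 cells stably expressing human MC5 receptor, with [125I]NDP-MSH as the radioligand. Inhibition of radioligand binding was measured and Ki derived from more than 3 determinations.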

[2] = molecular target: T2, Melanocortin receptor 4 (Homo sapiens, UniProt P32245); assay: Intrinsic activity as percentage of maximal melanocortin receptor 4 related cAMP production relative to alpha-MSH; assay type: functional
T2 sequence (P32245 whole entry): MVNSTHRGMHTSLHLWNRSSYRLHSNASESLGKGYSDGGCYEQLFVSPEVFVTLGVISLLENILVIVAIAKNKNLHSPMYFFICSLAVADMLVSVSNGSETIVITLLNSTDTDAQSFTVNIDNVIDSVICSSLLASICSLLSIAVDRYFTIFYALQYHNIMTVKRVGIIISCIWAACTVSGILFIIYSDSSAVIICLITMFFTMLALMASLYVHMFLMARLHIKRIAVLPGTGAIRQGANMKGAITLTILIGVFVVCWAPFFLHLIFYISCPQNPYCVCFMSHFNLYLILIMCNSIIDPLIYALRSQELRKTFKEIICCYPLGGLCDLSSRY

[3] = molecular target: T2, Melanocortin receptor 4; assay: Binding affinity for human melanocortin 4 receptor
Procedure, shortened: (§1)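 Human MC1, MC3 or MC4 receptor expressed in HEK293 cells. Membranes bearing each receptor were used in a competitive binding assay measuring inhibition of [125I]NDP-MSH binding, with inhibition curves generated.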

[4] = molecular target: T3, Melanocyte-stimulating hormone receptor (Homo sapiens, UniProt Q01726); assay: Percentage inhibition of human melanocortin 1 receptor at 10 uM
Target sequence in this assay (Q01726 whole entry, looked up): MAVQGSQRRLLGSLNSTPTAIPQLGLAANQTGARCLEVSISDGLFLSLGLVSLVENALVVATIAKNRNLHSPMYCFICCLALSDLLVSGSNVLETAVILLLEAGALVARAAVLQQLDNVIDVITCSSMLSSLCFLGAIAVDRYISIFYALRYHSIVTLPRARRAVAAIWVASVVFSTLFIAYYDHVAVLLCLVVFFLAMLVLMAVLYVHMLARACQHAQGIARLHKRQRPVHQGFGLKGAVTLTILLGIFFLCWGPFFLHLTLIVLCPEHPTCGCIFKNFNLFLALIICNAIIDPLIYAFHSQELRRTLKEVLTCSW

[5] = molecular target: Melanocortin receptor 3 (Homo sapiens, UniProt P41968); assay: Binding affinity for human melanocortin 3 receptor; procedure, shortened: as §1
Melanocortin receptor 3, sequence (P41968 whole entry): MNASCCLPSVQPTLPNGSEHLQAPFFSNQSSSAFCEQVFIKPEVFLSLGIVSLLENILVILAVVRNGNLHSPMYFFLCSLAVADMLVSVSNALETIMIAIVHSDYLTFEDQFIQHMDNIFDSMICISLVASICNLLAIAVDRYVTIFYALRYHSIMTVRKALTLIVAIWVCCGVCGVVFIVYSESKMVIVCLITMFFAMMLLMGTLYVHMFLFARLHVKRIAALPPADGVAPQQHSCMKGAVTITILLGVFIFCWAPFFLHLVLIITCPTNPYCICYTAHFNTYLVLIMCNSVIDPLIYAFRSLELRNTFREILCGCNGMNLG

[6] = molecular target: T1, Melanocortin receptor 5; assay: Inhibition of human Melanocortin 5 receptor
[7] = molecular target: T3, Melanocyte-stimulating hormone receptor; assay: Binding affinity for human melanocortin 1 receptor; procedure, shortened: as §1
Target sequence in this assay (Q01726 whole entry): as the sequence (Q01726 whole entry, looked up) above

T1 sequence (P33032 whole entry): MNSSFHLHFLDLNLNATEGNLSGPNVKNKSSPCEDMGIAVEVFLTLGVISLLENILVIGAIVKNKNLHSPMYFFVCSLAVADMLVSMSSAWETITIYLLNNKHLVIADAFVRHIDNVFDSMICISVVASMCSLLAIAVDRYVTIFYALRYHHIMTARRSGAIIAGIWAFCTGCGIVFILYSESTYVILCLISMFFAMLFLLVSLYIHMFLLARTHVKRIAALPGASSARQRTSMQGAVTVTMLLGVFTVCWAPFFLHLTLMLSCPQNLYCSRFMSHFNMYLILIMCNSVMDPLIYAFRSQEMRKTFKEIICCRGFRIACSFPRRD

Question: How did the Ki [1] turn out when `CN1CCN(/C(=N/c2ccc(C(=O)NCCc3ccc(Cl)cc3Cl)cc2)NC2CCCCC2)CC1` was run?
Answer: The Ki was 50 nM.

Question: With `CC1CC(C)CN(C(=NC2CCCCC2)Nc2ccc(C(=O)NCCc3ccc(Cl)cc3Cl)cc2)C1` (stereo not given) as the compound, how does the Ki [1] read?
Answer: The Ki was 144 nM.

Question: `O=C(NCCc1ccc(Cl)cc1Cl)c1ccc(NC(=NC2CCCCC2)N2CCN(Cc3ccccc3)CC2)cc1` was tested. Which Ki [1] did it give?
Answer: The Ki was 44 nM.

Question: How did the Ki [1] turn out when `CN(/C(=N/c1ccc(C(=O)NCCc2ccc(Cl)cc2Cl)cc1)NC1CCCCC1)C1CCCCC1` was run?
Answer: The Ki was 91 nM.

Question: Which Ki [1] does the source give for `CC1C(=O)NCCN1C(=NC1CCCCC1)Nc1ccc(C(=O)NCCc2ccc(Cl)cc2Cl)cc1` (stereo not given) here?
Answer: The Ki was 1050 nM.

Question: How did the Ki [1] turn out when `O=C(NCCc1ccc(Cl)cc1Cl)c1ccc(NC(=NC2CCCCC2)N2CCC(N3CCCC3)CC2)cc1` was run?
Answer: Its Ki is 77 nM.

Question: `Cc1ccc(C)c(N2CCN(C(=NC3CCCCC3)Nc3ccc(C(=O)NCCc4ccc(Cl)cc4Cl)cc3)CC2)c1` was tested. Which Ki [1] did it give?
Answer: The Ki was 1760 nM.

Question: How did the IA [2] turn out when `O=C(NCCc1ccc(Cl)cc1Cl)c1ccc(N/C(=N/C2CCCCC2)N2CCNCC2)cc1` was run?
Answer: Its IA is 28%.

Question: `O=C1CN(C(=NC2CCCCC2)Nc2ccc(C(=O)NCCc3ccc(Cl)cc3Cl)cc2)CCN1` was tested. Which Ki [1] did it give?
Answer: The Ki was 560 nM.

Question: What does the source list for `CNC1CCN(/C(=N/c2ccc(C(=O)NCCc3ccc(Cl)cc3Cl)cc2)NC2CCCCC2)C1` (stereo not given)?
Answer: Ki [3]: 1400 nM; inhibition [4]: 27%; Ki [5]: 2300 nM; IC50 [6]: 630 nM; Ki [1]: 36 nM; IA [2]: 36%

Question: How did the Ki [1] turn out when `O=C(NCCc1ccc(Cl)cc1Cl)c1ccc(NC(=NC2CCCCC2)NCc2cc(F)cc(F)c2)cc1` was run?
Answer: The Ki was 70 nM.

Question: Which Ki [1] does the source give for `NC1CCN(C(=NC2CCCCC2)Nc2ccc(C(=O)NCCc3ccc(Cl)cc3Cl)cc2)CC1` here?
Answer: Its Ki is 230 nM.

Question: Which results are given for `CC(C)(N)C/N=C(\Nc1ccc(C(=O)NCCc2ccc(Cl)cc2Cl)cc1)NC1CCCCC1`?
Answer: Ki [3]: 1300 nM; inhibition [4]: 27%; Ki [5]: 2400 nM; IC50 [6]: 530 nM; Ki [1]: 5.3 nM; IA [2]: 45%

Question: What does the source list for `O=C(NCCc1ccc(Cl)cc1Cl)c1ccc(NC(=NC2CCCCC2)N2CCNCC2)cc1`?
Answer: Ki [3]: 650 nM; Ki [5]: 2200 nM; IC50 [6]: 460 nM; Ki [1]: 18 nM; Ki [7]: 400 nM

Question: How did the Ki [1] turn out when `O=C(NCCc1ccc(Cl)cc1Cl)c1ccc(NC(=NC2CCCCC2)N2CCN(c3ncccn3)CC2)cc1` was run?
Answer: Its Ki is 305 nM.

Question: For `CCCN(CCC)/C(=N/c1ccc(C(=O)NCCc2ccc(Cl)cc2Cl)cc1)NC1CCCCC1`, which Ki [1] is on record?
Answer: The Ki was 360 nM.

Question: `CC1CN(/C(=N/c2ccc(C(=O)NCCc3ccc(Cl)cc3Cl)cc2)NC2CCCCC2)CC(C)N1` (stereo not given) was tested. Which inhibition [4] did it give?
Answer: The inhibition was 23%.

Question: And the IA [2]?
Answer: Its IA is 76%.

Question: For `C[C@@H]1CN(C(=NC2CCCCC2)Nc2ccc(C(=O)NCCc3ccc(Cl)cc3Cl)cc2)CCN1`, which Ki [3] is on record?
Answer: Its Ki is 840 nM.

Question: And the Ki [5]?
Answer: The Ki was 3500 nM.

Question: And the IC50 [6]?
Answer: The IC50 was 70 nM.

Question: And the Ki [1]?
Answer: Its Ki is 2.1 nM.

Question: For `C[C@H]1CN(/C(=N/c2ccc(C(=O)NCCc3ccc(Cl)cc3Cl)cc2)NC2CCCCC2)CCN1`, which Ki [3] is on record?
Answer: Its Ki is 580 nM.

Question: And the inhibition [4]?
Answer: Its inhibition is 29%.

Question: What about the Ki [5] of the same compound?
Answer: Its Ki is 2800 nM.

Question: And the IC50 [6]?
Answer: The IC50 was 380 nM.

Question: What about the Ki [1] of the same compound?
Answer: Its Ki is 21 nM.

Question: What about the IA [2] of the same compound?
Answer: The IA was 65%.

Question: How did the Ki [3] turn out when `CC1CN(C(=NC2CCCCC2)Nc2ccc(C(=O)NCCc3ccc(Cl)cc3Cl)cc2)CC(C)N1` (stereo not given) was run?
Answer: Its Ki is 590 nM.

Question: What about the Ki [5] of the same compound?
Answer: The Ki was 3900 nM.

Question: What about the IC50 [6] of the same compound?
Answer: Its IC50 is 89 nM.

Question: And the Ki [1]?
Answer: The Ki was 11 nM.

Question: `O=C(NCCc1ccc(Cl)cc1Cl)c1ccc(NC(=NC2CCCCC2)N2CCN(c3ccccc3)CC2)cc1` was tested. Which Ki [1] did it give?
Answer: The Ki was 290 nM.

Question: For `CC1CN(C(=NC2CCCCC2)Nc2ccc(C(=O)NCCc3ccc(Cl)cc3Cl)cc2)CC(C)O1` (stereo not given), which Ki [1] is on record?
Answer: Its Ki is 350 nM.

Question: For `C[C@@H]1CN[C@@H](C)CN1/C(=N/c1ccc(C(=O)NCCc2ccc(Cl)cc2Cl)cc1)NC1CCCCC1`, which Ki [3] is on record?
Answer: Its Ki is 840 nM.

Question: And the Ki [5]?
Answer: Its Ki is 2800 nM.

Question: And the IC50 [6]?
Answer: Its IC50 is 380 nM.

Question: And the Ki [1]?
Answer: The Ki was 5.9 nM.

Question: What about the Ki [7] of the same compound?
Answer: Its Ki is 360 nM.

Question: Which inhibition [4] does the source give for `C[C@@H]1CN(/C(=N/c2ccc(C(=O)NCCc3ccc(Cl)cc3Cl)cc2)NC2CCCCC2)CCN1` here?
Answer: The inhibition was 25%.

Question: And the IA [2]?
Answer: Its IA is 37%.

Question: Which Ki [3] does the source give for `O=C(NCCc1ccc(Cl)cc1Cl)c1ccc(N/C(=N\C2CCNC2)NC2CCCCC2)cc1` (stereo not given) here?
Answer: The Ki was 1500 nM.

Question: What about the Ki [5] of the same compound?
Answer: The Ki was 2500 nM.

Question: And the IC50 [6]?
Answer: Its IC50 is 530 nM.

Question: What about the Ki [1] of the same compound?
Answer: Its Ki is 26 nM.

Question: What about the Ki [7] of the same compound?
Answer: Its Ki is 1900 nM.
